# PREPL inhibitor = PREPL enzyme inhibitors, primary screen, biochemical, fluorescence polarization; recombinant PREPL, fluorescence polarization activity-based probe; Prolyl endopeptidase-like (Homo sapiens), Q4J6C6; inhibition, % at 5.96 µM; actives 0.68% (n = 320,000); in the data active means inhibition above about 43%;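 further: 0% = enzyme with DMSO and 100% = wells lacking enzyme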
# UCH37 DUB inh = inhibitors of human UCH37 deubiquitinase, primary screen, biochemical, Ub-AMC cleavage, fluorescence | Ubiquitin carboxyl-terminal hydrolase isozyme L5 (Homo sapiens), Q9Y5K5 | purified proteasome/UCH37 | inhibition, % (no concentration beside the values) | actives 0.33% (n = 330,000);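 active means mean inhibition over replicate wells above about 20%, limit read from the data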;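 further: 0% = compound-free wells with enzyme and 100% = wells lacking proteasome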
# Target sequence (Q9Y5K5 whole entry, looked up): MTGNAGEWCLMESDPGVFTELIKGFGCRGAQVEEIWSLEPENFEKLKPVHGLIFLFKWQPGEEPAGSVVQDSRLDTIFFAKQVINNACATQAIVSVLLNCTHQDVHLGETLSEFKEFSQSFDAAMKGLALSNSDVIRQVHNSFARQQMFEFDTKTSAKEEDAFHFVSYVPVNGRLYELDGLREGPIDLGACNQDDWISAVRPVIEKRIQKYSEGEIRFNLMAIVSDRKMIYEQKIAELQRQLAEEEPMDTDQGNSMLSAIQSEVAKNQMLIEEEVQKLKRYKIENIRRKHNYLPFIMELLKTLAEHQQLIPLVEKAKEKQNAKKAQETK
#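 Schedule: 30 min plus 25 min, room temperature / Material: human UCH37 within purified proteasomes / Technique: AMC fluorescence intensity at 355/460 nm / Buffer or medium: pH 7.4 Tris-HCl (50 mM) with ovalbumin, ATP-MgCl2, DTT / Controls: wells without proteasome as full block, compound-free enzyme plus substrate as uninhibited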
# CTSL1 counter = Fasciola hepatica cathepsin L1 inhibitors, primary screen, counter-screen for PFM18AAP inhibitor project, biochemical, QFRET, fluorogenic peptide substrate | inhibition, % at 5.96 µM | actives 0.49% (n = 300,000) | recombinant F. hepatica cathepsin L1, Z-Leu-Arg-MCA fluorescence;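 active means inhibition above the mean of all tested compounds plus 3 SD, set per screening campaign, cut at about 17% in these data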;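 further: 0% = plate median of test compound wells and 100% = 1 µM Z-Phe-Ala-diazomethylketone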
# PP5 primary = PP5 phosphatase inhibitors, primary screen, biochemical, fluorescence; Serine/threonine-protein phosphatase 5 (Homo sapiens), P53041; purified PP5c, OMFP substrate fluorescence; inhibition, % at 6.7 µM; actives 0.18% (n = 320,000); AID 1987, 2009;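 active means inhibition above the campaign's mean inhibition across all tested compounds plus 3 SD, cut at about 9.5% in these data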;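 further: 0% = DMSO only and 100% = 100 µM cantharidin control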
# UBC13 polyUb = UBC13 polyubiquitin chain formation inhibitors, primary screen, biochemical, TR-FRET, uHTS; inhibition, % at 20 µM; Ubiquitin-conjugating enzyme E2 N (Homo sapiens), P61088; actives 0.47% (n = 330,000); in the data active means inhibition above about 45%, passing the limit was not always enough
# Target sequence (P61088 whole entry, looked up): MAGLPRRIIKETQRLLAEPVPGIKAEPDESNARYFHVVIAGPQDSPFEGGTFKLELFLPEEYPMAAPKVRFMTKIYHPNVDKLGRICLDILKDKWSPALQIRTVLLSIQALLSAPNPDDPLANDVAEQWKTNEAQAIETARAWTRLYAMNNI
# PP1 inh = PP1-alpha phosphatase inhibitors, primary screen, counter-screen for PP5 inhibitor project, biochemical, fluorescence, OMFP substrate, single point | Serine/threonine-protein phosphatase PP1-alpha catalytic subunit (Homo sapiens), P62136 | purified PP1alpha | inhibition, % at 6.7 µM | actives 0.9% (n = 320,000) | AID 2235, 2010;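 active means inhibition above the mean inhibition of all tested compounds plus 3 SD, computed separately for each screening campaign, cut at about 15% in these data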
# PP1 inh confirm = PP1 phosphatase inhibitors, confirmation, biochemical, fluorescence, OMFP substrate, triplicate; actives 52% (n = 1,900); inhibition, % at 6.7 µM; purified PP1alpha; shares compounds with PP1 inh;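 active means mean PP1 inhibition above a set limit taken from the earlier primary screen, cut at about 15% in these data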
# PP5 counter = PP5 phosphatase inhibition by PP1 hits, confirmation, counter-screen for PP1 inhibitor project, biochemical, fluorescence, triplicate; shares compounds with PP1 inh; purified PP5c, OMFP fluorescence; inhibition, % at 6.7 µM; actives 4% (n = 1,900); AID 2360, 2010;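 active means mean PP5 inhibition over triplicate wells above about 9.5% taken from the earlier PP1 screen, limit read from the data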
# Active calls of the source: *; nt = not tested or not shown. The list is not random: actives were taken first. Their share in the collection is about 2.3%.
SMILES,PREPL inhibitor,UCH37 DUB inh,CTSL1 counter,PP5 primary,UBC13 polyUb,PP1 inh,PP1 inh confirm,PP5 counter
Cc1ccc(C(=O)NCCCN2CCOCC2)cc1Cl,-3,-2,-5,-4,3,18*,-5,-4
O=C(CCCN1C(=O)S/C(=C\C=C\c2ccccc2)C1=O)Nc1ccc(C(=O)O)cc1,-20,14,9,-1,-14,8,nt,nt
Cc1noc(/C=C/c2ccco2)c1S(=O)(=O)N1CCC(C(=O)N(C)Cc2ccccc2)CC1,-11,6,-1,4,-16,19*,11,0
COc1cc(/C=C2/SC(=S)NC2=O)ccc1OS(=O)(=O)c1ccc(C)cc1,-6,3,3,4,-21,26*,31*,2
CC(=NNC(=S)NCCc1ccccc1)c1ccc(Cl)cc1Cl,nt,2,nt,nt,nt,nt,nt,nt
CC(C)(C)C1CCC2(CC1)Nc1cccc3cccc(c13)N2,19,-38,-1,-1,-6,31*,25*,4
COC(=O)NN=Cc1cn(Cc2ccccc2F)c2ccccc12,nt,1,nt,nt,nt,nt,nt,nt
O=C1Nc2ccccc2/C1=C/c1cnc(-c2ccccc2)[nH]1,-1,1,1,2,-46,35*,35*,-1
CCCCC(C(=O)O)C(C)CC(=O)Nc1cccc(C(=O)O)c1 (stereo not drawn),-1,0,2,-1,-5,0,nt,nt
Cc1ccc(C)c(C=Nn2cc(-c3ccccc3)[nH]c2=S)c1,nt,-14,nt,nt,nt,nt,nt,nt
CN1CCN(C(=O)C2=C[C@H](c3ccc(C(F)(F)F)cc3)C[C@H](OCCCCO)O2)CC1,20,2,0,0,1,-6,nt,nt
COc1ccccc1CNC(=O)Cc1csc(NC(=O)Nc2ccccc2OC)n1,-17,5,2,3,1,5,nt,nt
CCCCOc1ccc(-c2nc(/C=N/c3nccs3)c(O)o2)cc1,6,nt,0,2,-4,6,nt,nt
O=C(CC1S/C(=N/N=C/c2c[nH]c3ccccc23)NC1=O)Nc1ccccc1 (stereo not drawn),10,nt,6,0,11,5,nt,nt
CCCn1c(N)c(C(=O)CSc2nc(C)nc3sc(C)c(C)c23)c(=O)[nH]c1=O,16,2,5,-2,24,22*,-1,-4
Cc1nn(C)cc1C=NO,nt,-2,nt,nt,nt,nt,nt,nt
CCOc1ccc(/C=C2\SC(=S)N(CCC(=O)N(CCO)c3ccccc3)C2=O)cc1,-1,6,-3,5,-20,22*,8,4
CCN1CCN(Cc2ccc(NC(=O)c3ccc(C)c(NC(=O)C4=NN(c5ccccc5)C(=O)C4)c3)cc2C(F)(F)F)CC1,2,2,1,3,-17,18*,1,-2
O=C(COc1ccc(/C=N/NC(=O)c2ccc(O)cc2)cc1)Nc1cccc([N+](=O)[O-])c1,-15,nt,1,0,-13,27*,26*,-2
CCOc1ccc(-c2nc(S(=O)(=O)c3ccccc3)c(NCc3cccnc3)o2)cc1,1,-2,3,3,3,3,nt,nt
Cc1nn(C)cc1C=Nn1nnnc1N,nt,0,nt,nt,nt,nt,nt,nt
COc1ccc(Nc2nc(Nc3ccc(OC)cc3)nc(-n3[nH]c(=O)c(C)c3C)n2)cc1,14,5,0,1,-27,23*,23*,-1
CCn1cc(C(=O)O)c(=O)c2cc(F)c(N3CCN(C(=S)NC(=O)c4ccccc4)CC3)cc21,-6,-17,-1,3,27,5,nt,nt
O=C(Cc1ccc(Cl)cc1)Nc1ccc(-c2cc3ccccc3oc2=O)c(Cl)c1,-1,-172,2,2,3,23*,24*,3
CSc1ccc(C=Nn2c(COc3ccccc3)n[nH]c2=S)cc1,nt,3,nt,nt,nt,nt,nt,nt
SMILES,PREPL inhibitor,UCH37 DUB inh,CTSL1 counter,PP5 primary,UBC13 polyUb,PP1 inh,PP1 inh confirm,PP5 counter
O=C(NN=Cc1cccc([N+](=O)[O-])c1)c1cc(-c2ccc3c(c2)OCO3)n[nH]1,nt,7,nt,nt,nt,nt,nt,nt
c1ccc(-[n+]2nc(Nc3cccc4ccccc34)sc2-c2c3ccccc3cc3ccccc23)cc1,30,4,3,3,-93,31*,30*,1
O=C(N/N=C/c1ccc2cccc(OCc3ccccc3)c2n1)c1ccc(Cl)cc1,-73,nt,7,3,10,24*,2,0
O=C(NN=Cc1ccncc1)c1cccs1,nt,4,nt,nt,nt,nt,nt,nt
O=C1OC[C@@H]2CCCN2C(=O)[C@H](CC(=O)N(CCO)Cc2ccccc2)C/C=C\CC[C@H]1Cc1ccc(F)cc1,35,-1,nt,nt,12,nt,nt,nt
COc1cc(NC(=O)C2C3CCC(O3)C2C(=O)O)cc(OC)c1 (stereo not drawn),14,7,-1,80*,-7,76*,21*,30*
O=C(O)c1ccc(N=Nc2c(O)ccc3ncccc23)cc1,6,nt,7,4,-147,21*,14,0
Cc1cc(C(=O)OCC(=O)N(C)c2c(N)n(Cc3ccccc3)c(=O)[nH]c2=O)c(C)n1-c1ccccc1,-5,1,nt,0,2,21*,0,-1
Cc1nn(C)c(C(=O)NN=Cc2ccccc2)c1[N+](=O)[O-],nt,2,nt,nt,nt,nt,nt,nt
C=CCn1c(SCc2ccc(C(=O)Nc3nccs3)cc2)nnc1-c1ccc(C)c(Cl)c1,-12,1,-1,4,-2,18*,8,0
O=C(O)C(Cc1ccccc1)N1C(=O)/C(=C/c2cccc3ccccc23)SC1=S (stereo not drawn),3,nt,3,3,nt,20*,32*,1
COc1cccc(C2C3=C(N=c4s/c(=C\c5ccc(OCC(=O)O)cc5)c(=O)n42)c2ccccc2CC3)c1 (stereo not drawn),-10,nt,3,2,-14,23*,7,-2
O=C1CCCC(=NNC(=O)C2CCN(S(=O)(=O)c3cccs3)CC2)C1,nt,5,nt,nt,nt,nt,nt,nt
Fc1ccc(Nc2nc(-c3ccncc3)cs2)cc1,9,1,-7,3,-2,3,nt,nt
Cc1cc(C(=O)NN=Cc2ccc([N+](=O)[O-])s2)n[nH]1,nt,12,nt,nt,nt,nt,nt,nt
COc1cnc(-c2ccccn2)nc1Sc1ccc(C)cc1,37,1,1,6,14,48*,51*,-2
CC(C)=CCC(C)(C)C=NNC(N)=O,nt,2,nt,nt,nt,nt,nt,nt
COc1cccc(OC)c1C(=O)Nc1ccc(N2CCCC2)cc1,26,1,-2,2,-6,28*,-3,-4
